The text below walks through data of ChEMBL document CHEMBL1255381, “Golgicide A reveals essential roles for GBF1 in Golgi assembly and function” (Nat Chem Biol, 2009).

Structures are written as SMILES. Active and inactive are the calls of the source. The calls are words filed in the database; no cut-off is given here.

Assay [1] relates to Vero. Briefly: Induction of depolymerization of actin microfilaments in african green monkey Vero cells at 25 uM after 30 mins by immunofluorescence method. It is filed as functional, cell-based. The conditions noted are these: Chlorocebus sabaeus.
Assay [2] has as its system Vero. Briefly: Effect on disruption of microtubules in african green monkey Vero cells at 5 ug/ml after 30 mins by immunofluorescence method. The conditions noted are these: Chlorocebus sabaeus. It is filed as functional, cell-based. The method, boiled down: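 They were then fixed and immunostained for microtubules, and microtubule morphology was judged by immunofluorescence microscopy against DMSO-treated cells.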

For the molecule `C=C1[C@@H](C)[C@H]2[C@H](Cc3ccccc3)NC(=O)[C@]23OC(=O)/C=C/[C@H](O)CCC[C@@H](C)C/C=C/[C@H]3[C@@H]1O`, the result in the assay on Vero [1] was Active.

On to `COC(=O)Nc1nc2cc(C(=O)c3cccs3)ccc2[nH]1`, for which, in the assay with Vero [2], the outcome was Active.
